Assay results taken from ChEMBL document CHEMBL1132173, “Novel derivatives of 2-pyridinemethylamine as selective, potent, and orally active agonists at 5-HT1A receptors” (J Med Chem, 1999).

Legend:
Rattus norvegicus [1] = assay: Induction of lower lip retraction in rat 60 min after administration, effective peroral dose determined in vivo; assay type: functional; details: po, 1 h
In short: (§1)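 Observed in 10 min windows centred 15 and 60 min post-dose, 10 s each minute, scoring lower lip retraction present or absent (0–10).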

D(2) dopamine receptor = D(2) dopamine receptor (Rattus norvegicus, UniProt P61169); assay: Binding affinity towards Dopamine receptor D2 in rat striatum using YM-09151-2 as a radioligand; assay type: tissue-based
Sequence of D(2) dopamine receptor (P61169 whole entry): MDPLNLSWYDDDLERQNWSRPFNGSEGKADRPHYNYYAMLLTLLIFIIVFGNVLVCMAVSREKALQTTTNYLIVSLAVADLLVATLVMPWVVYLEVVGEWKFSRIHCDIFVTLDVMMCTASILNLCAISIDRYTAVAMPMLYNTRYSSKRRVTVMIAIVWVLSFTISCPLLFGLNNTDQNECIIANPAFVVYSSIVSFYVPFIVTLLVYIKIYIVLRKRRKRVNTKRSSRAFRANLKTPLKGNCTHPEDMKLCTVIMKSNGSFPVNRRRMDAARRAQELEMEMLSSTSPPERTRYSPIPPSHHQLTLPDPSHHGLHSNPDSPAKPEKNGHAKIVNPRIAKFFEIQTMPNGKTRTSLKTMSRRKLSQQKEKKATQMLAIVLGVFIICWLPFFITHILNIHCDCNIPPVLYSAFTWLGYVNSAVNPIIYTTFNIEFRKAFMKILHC
In short: (§2)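 Rat tissue membranes, competition against radioligand at 23 °C. Nonspecific binding: 5-HT for 5-HT1A (30 min), (+)-butaclamol for D2 (60 min), phentolamine for α1 (30 min). Tris HCl 50 mM pH 7.4 buffers. Filtration through glass-fibre filters, then scintillation counting. Run in triplicate; IC50 by nonlinear regression; Ki by Cheng–Prusoff; mean pKi of three determinations.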

[2] = target: T1, 5-hydroxytryptamine receptor 1A (Rattus norvegicus, UniProt P19327); assay: Binding affinity towards 5-hydroxytryptamine 1A receptor in rat cortex using [3H]8-OH-DPAT as a radioligand; in short: as §2
T1 sequence (P19327 whole entry): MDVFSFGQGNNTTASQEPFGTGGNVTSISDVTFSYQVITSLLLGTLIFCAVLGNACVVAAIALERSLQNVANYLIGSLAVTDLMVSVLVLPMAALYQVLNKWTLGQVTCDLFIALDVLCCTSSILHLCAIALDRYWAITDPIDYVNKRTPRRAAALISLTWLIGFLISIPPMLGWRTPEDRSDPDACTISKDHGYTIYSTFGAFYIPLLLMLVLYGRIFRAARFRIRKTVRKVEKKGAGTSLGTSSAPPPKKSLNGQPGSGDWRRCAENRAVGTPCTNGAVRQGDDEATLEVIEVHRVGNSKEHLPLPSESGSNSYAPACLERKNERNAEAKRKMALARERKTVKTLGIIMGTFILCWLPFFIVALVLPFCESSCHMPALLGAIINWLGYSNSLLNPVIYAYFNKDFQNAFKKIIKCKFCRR

Rattus norvegicus [3] = assay: Effective intraperitoneal dose in vivo in rat after 60 mins to induce lower lip retraction; assay type: functional; details: ip, 1 h; in short: as §1
[4] = target: T2, Adrenergic receptor alpha-1 (Rattus norvegicus, UniProt P15823+P23944+P43140); assay: Binding affinity towards Alpha-1 adrenergic receptor using prazosin as a radioligand in rat cortex; in short: as §2
T2 sequence (P15823 whole entry): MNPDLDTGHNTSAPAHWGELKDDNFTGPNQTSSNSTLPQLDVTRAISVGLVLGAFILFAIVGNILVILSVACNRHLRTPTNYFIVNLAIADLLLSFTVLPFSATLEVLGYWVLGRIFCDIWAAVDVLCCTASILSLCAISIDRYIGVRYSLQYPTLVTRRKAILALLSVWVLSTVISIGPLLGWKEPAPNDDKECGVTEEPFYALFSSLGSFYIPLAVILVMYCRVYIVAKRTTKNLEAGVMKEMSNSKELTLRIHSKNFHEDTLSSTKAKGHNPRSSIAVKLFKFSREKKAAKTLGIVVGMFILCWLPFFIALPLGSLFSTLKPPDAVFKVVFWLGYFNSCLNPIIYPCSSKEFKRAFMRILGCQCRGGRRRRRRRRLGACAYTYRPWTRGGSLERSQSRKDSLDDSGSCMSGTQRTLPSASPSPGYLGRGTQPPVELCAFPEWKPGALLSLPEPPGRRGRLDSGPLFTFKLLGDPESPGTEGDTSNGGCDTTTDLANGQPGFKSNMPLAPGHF
T2 sequence (P23944 whole entry): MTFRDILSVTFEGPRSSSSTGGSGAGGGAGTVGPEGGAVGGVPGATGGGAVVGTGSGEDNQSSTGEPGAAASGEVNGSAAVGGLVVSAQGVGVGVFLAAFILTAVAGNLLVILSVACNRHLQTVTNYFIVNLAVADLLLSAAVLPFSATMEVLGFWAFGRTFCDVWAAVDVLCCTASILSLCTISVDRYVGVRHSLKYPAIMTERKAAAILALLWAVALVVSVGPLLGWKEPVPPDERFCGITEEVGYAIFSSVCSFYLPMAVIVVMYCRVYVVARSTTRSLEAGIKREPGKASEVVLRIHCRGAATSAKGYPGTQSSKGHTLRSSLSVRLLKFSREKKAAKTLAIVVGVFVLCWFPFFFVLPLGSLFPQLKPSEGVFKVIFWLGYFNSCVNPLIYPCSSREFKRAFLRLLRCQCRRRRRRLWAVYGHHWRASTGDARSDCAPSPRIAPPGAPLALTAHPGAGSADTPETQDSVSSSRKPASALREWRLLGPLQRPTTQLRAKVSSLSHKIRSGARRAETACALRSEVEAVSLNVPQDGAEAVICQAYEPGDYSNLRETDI
T2 sequence (P43140 whole entry): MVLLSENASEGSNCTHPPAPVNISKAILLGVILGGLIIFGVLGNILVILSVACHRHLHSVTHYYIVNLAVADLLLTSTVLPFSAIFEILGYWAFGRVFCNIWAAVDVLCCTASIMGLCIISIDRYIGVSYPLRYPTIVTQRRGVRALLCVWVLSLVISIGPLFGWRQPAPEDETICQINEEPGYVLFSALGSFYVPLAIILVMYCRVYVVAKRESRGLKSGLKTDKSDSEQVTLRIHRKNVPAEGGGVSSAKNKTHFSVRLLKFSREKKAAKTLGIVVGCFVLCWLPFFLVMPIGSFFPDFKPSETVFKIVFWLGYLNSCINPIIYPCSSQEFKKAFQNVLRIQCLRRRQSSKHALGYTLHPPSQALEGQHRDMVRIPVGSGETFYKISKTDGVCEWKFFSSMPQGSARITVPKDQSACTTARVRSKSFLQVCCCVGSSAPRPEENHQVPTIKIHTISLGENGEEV

[5] = target: T3, 5-hydroxytryptamine receptor 1A (Homo sapiens, UniProt P08908); assay: In vitro effective concentration required to inhibit forskolin-stimulated cAMP levels in HA7 cells expressing human 5-HT1A receptor; assay type: functional, cell-based
T3 sequence (P08908 whole entry): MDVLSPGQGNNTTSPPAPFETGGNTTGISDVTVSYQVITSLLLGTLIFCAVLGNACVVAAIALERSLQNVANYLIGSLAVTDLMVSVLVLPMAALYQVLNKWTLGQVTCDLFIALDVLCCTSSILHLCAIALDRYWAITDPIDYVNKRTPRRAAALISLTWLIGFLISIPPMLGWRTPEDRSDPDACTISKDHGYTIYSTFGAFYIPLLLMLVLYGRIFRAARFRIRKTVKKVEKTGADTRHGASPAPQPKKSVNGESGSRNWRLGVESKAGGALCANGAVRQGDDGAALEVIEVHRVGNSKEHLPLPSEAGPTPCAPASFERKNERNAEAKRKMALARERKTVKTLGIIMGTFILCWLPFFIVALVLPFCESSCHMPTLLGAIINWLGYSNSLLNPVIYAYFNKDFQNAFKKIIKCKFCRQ
In short: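 HeLa HA7 cells stably expressing human 5-HT1A, at 80–90% confluency, antibiotic-free for 24 h. Preincubated 10 min at RT in DMEM/10 mM Hepes, then drug at 0.1 nM–100 µM with 100 µM forskolin and 100 µM IBMX for 10 min at RT. Stopped with 0.1 N HCl; cAMP by radioimmunoassay as % of forskolin control; pEC50.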

Rattus norvegicus [6] = assay: Effective intraperitoneal dose in vivo in rat after 15 mins to induce lower lip retraction; assay type: functional; details: ip, 0.25 h; in short: as §1
Rattus norvegicus [7] = species on record: Rattus norvegicus; assay: Potency to produce a significant inhibition of immobility in the rat.; assay type: functional
In short: (§3)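 Rat forced swim, 5 min test 24 h after a 15 min pre-swim, with oral dose (10 mL/kg) 60 min before the test, n = 10 per dose. Significant response: immobility <138 s, a value seen in <5% of vehicle controls. ED50 by linear interpolation of % responders.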

Rattus norvegicus [8] = species on record: Rattus norvegicus; assay: Maximum inhibition of immobility in the rat.(Expressed as percentage of immobility observed in vehicle controls); assay type: functional
In short: (§4)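 Rat forced swim: 15 min pre-swim in 17 cm water at 25 °C, then 5 min test 24 h later with blind scoring of immobility. Oral dosing (10 mL/kg) 60 min before the test, n = 10 per dose. Inhibition is the difference in median immobility from vehicle controls, as % of the control median.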

Rattus norvegicus [9] = species on record: Rattus norvegicus; assay: Maximum inhibition of immobility in the rat (Expressed as percentage of immobility observed in vehicle controls); assay type: functional; in short: as §4
Rattus norvegicus [10] = species on record: Rattus norvegicus; assay: Potency to produce a significant inhibition of immobility in rat; assay type: functional; in short: as §3
Rattus norvegicus [11] = assay: Effective dose in vivo in rat to induce lower lip retraction; assay type: functional; in short: as §1
Rattus norvegicus [12] = species on record: Rattus norvegicus; assay: Potency to produce a significant inhibition of immobility in the rat; assay type: functional; in short: as §3

Row | Compound | ED50 (Rattus norvegicus [1]) [mg/kg] | Ki (D(2) dopamine receptor) [nM] | Ki [2] [nM] | ED50 (Rattus norvegicus [3]) [mg/kg] | Log Ki [4] | EC50 [5] [nM] | ED50 (Rattus norvegicus [6]) [mg/kg] | ED50 (Rattus norvegicus [7]) [mg/kg] | Inhibition (Rattus norvegicus [8]) [%] | Inhibition (Rattus norvegicus [9]) [%] | ED50 (Rattus norvegicus [10]) [mg/kg] | ED50 (Rattus norvegicus [11]) [mg/kg] | ED50 (Rattus norvegicus [12]) [mg/kg]
1 | O=C(c1ccc(Cl)c(Cl)c1)N1CCC(F)(CNCc2cccc(-c3cccs3)n2)CC1 | 1.3 | 457 | 1.23 | 0.32 | -6.72 | 12 | 0.32 |  |  |  |  |  | 
2 | Cc1ccc(C(=O)N2CCC(F)(CNCc3cccc(N(C)C)n3)CC2)cc1Cl | 0.32 | 129 | 0.269 | 0.08 | -6.86 | 5.75 | 0.08 |  |  |  |  |  | 
3 | CN(C)c1cccc(CNCC2(F)CCN(C(=O)c3ccc(F)c(Cl)c3)CC2)n1 | 0.16 |  |  | 0.11 | -6.68 | 3.63 | 0.29 | 0.16 | >80 |  |  |  | 
4 | O=C(c1ccc(F)c(Cl)c1)N1CCC(F)(CNCc2cccc(-c3ccco3)n2)CC1 | 0.32 |  |  | 0.11 | -6.12 | 3.47 | 0.08 |  |  | >80 | 0.09 |  | 
5 | O=C(c1ccc(Cl)c(Cl)c1)N1CCC(F)(CNCc2cccc(-c3ccco3)n2)CC1 | 0.32 | 1200 | 1.05 | 0.23 | -6.39 | 2.63 | 0.16 |  |  |  |  |  | 
6 | O=C(c1ccc(Cl)c(Cl)c1)N1CCC(F)(CNCc2cccc(-n3cccn3)n2)CC1 |  |  | 0.204 |  |  | 28.2 |  |  |  |  |  | 1.3 | 
7 | O=C(c1ccc(Cl)c(Cl)c1)N1CCC(F)(CNCc2cccc(-c3cnco3)n2)CC1 | 1.3 | 2240 | 0.468 | 0.32 | -5.9 | 8.91 | 0.32 |  |  |  |  |  | 
8 | CNc1nc(CNCC2(F)CCN(C(=O)c3ccc(F)c(Cl)c3)CC2)ccc1C | 0.08 |  |  |  |  | 2.14 | 0.02 |  | >80 |  |  |  | 0.05
9 | O=C(c1ccc(Cl)c(Cl)c1)N1CCC(F)(CNCc2cccc(-c3cc[nH]n3)n2)CC1 | 1.3 | 4070 | 0.302 | 0.32 | -6.1 | 1.12 | 0.32 |  |  |  |  |  | 
10 | CN(C)CCCN1c2ccccc2CCc2ccccc21 [IMIPRAMINE] |  |  |  |  |  |  |  |  |  | 31 | 80 |  | 
